We go through five compounds from ChEMBL document CHEMBL1140842 (J Med Chem, 2008).

A short description of data set [1]: Solubility in PBS buffer. It is filed as physicochemical.
In a further data set the test system is NCI-H838. The data set is described as follows: Cytotoxicity against human NCI-H838 cells after 72 hrs by MTT assay. It is filed as functional, cell-based. The note with it: NCI-H838, 72 h. An outline of the steps:
(§1)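 2 × 10⁴ cells/well seeded 12 h before dosing; serial dilutions added at final 0.5 nM to […] for 72 h. Medium then replaced, MTT (5 mg/mL stock, 10 µL) added for 4 h at 37 °C, formazan dissolved in DMSO, absorbance read at 570 nm. Viability plotted against untreated control; IC50 = 50% growth inhibition. Means of at least three independent experiments.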
(Tetrazolium assays rely on reduction of a dye to a coloured formazan, in cell work by metabolically active cells.)

The subject of another data set is CHO-K1. The data set is described as follows: Selectivity index, ratio of IC50 for CHOK1 cells to IC50 for human NPC-TW01 cells. It is filed as functional. In a few lines: (§2)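 Selectivity index taken as the ratio between IC50 in the normal line (HUV-EC-C or CHO-K1) and IC50 in NPC-TW01. Each IC50 came from a 72 h MTT assay, with final concentrations of 0.5 nM to […].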

The next data set deals with MKN-45. The data set is described as follows: Cytotoxicity against human MKN45 cells after 72 hrs by MTT assay. It is filed as functional, cell-based. Conditions: MKN-45, 72 h.
The test system of data set [2] is HUVEC. The data set is described as follows: Selectivity index, ratio of IC50 for HUVEC cells to IC50 for human NPC-TW01 cells. It is filed as functional. In a few lines:
as §2

Data set [3] can be described thus: Cytotoxicity against human NPC-TW01 cells after 72 hrs by MTT assay. It is filed as functional, cell-based. The note with it: NPC-TW01, 72 h. An outline of the steps: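 2 × 10⁴ cells/well seeded 12 h before dosing; serial dilutions added at final 0.5 nM to […] for 72 h. Medium then replaced, MTT (5 mg/mL stock, 10 µL) added for 4 h at 37 °C, formazan dissolved in DMSO, absorbance read at 570 nm. Means of at least three independent experiments.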

Data set [4] can be described thus: Cytotoxicity against human Hep3B cells after 72 hrs by MTT assay. It is filed as functional, cell-based, Hep 3B2.
Data set [5] is described as follows: Cytotoxicity against CHOK1 cells after 72 hrs by MTT assay. It is filed as cell-based. Conditions: Cricetulus griseus, CHO-K1, 72 h.
Data set [6] in a line: Cytotoxicity against human MES-SA cells after 72 hrs by MTT assay. It is filed as functional, cell-based. An outline of the steps:
as §1

For the next data set, the system named is A498. The data set is described as follows: Cytotoxicity against human A498 cells after 72 hrs by MTT assay. The note with it: A498, 72 h. It is filed as functional, cell-based.
The next data set deals with HCT-116. The data set is described as follows: Cytotoxicity against human HCT116 cells after 72 hrs by MTT assay. It is filed as functional, cell-based. Conditions: HCT-116, 72 h. An outline of the steps: as §1
In data set [7] the test system is HUVEC. The data set is described as follows: Cytotoxicity against HUVEC cells after 72 hrs by MTT assay. It is filed as cell-based. The note with it: Homo sapiens.
The subject of data set [8] is NPC-TW01. Kind of data set: Induction of apoptosis in human NPC-TW01 cells assessed as chromosomal condensation by fluorescence microscopy. It is filed as functional, cell-based. In a few lines: (§3)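 NPC-TW01 cells grown on coverslips and exposed to compound at 1 µM for 24 h, washed in PBS, then fixed in 4% paraformaldehyde. For tubulin, cells were permeabilized (0.1% Triton X-100), blocked (0.1% BSA), and incubated 45 min at room temperature with anti-β-tubulin (1:200), followed by PE-goat anti-mouse IgG (1:100). For chromosomes, cells were stained with Hoechst 33258. Imaged by laser-scanning confocal microscopy.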

Data set [9] has as its system NPC-TW01. The data set is described as follows: Induction of morphological changes in human NPC-TW01 cells assessed as microtubule aggregation around nuclei at 1 uM by confocal microscopy. It is filed as functional, cell-based. In a few lines:
as §3

pIC50: −log10 of the molar value. Converted amounts (≈) assume the structure as drawn. The source made the active and inactive calls. The rule behind the calls is not given here.

What is called solubility is the dissolved amount per volume that the medium holds. A lower solubility goes with a poorly soluble substance. The term pIC50 denotes the IC50 on a negative log10 scale, so that one unit is a factor of ten. A lower pIC50 goes with a high IC50. `CO[C@@H]1O[C@H](C(=O)O)[C@@H](O)[C@H](O)[C@H]1OC(=O)CCC(=O)O[C@@H](C(=O)O[C@H]1C[C@@]2(O)[C@@H](OC(=O)c3ccccc3)[C@@H]3[C@]4(OC(C)=O)CO[C@@H]4C[C@H](O)[C@@]3(C)C(=O)[C@H](OC(C)=O)C(=C1C)C2(C)C)[C@@H](NC(=O)c1ccccc1)c1ccccc1` showed a solubility in data set [1] of 104 µg/mL (≈ 90.9 µM). Also, the pIC50 in the data set with NCI-H838 is 6.57; with MKN-45, less than 4.00; in [3] it was 7.17; in data set [4] it was less than 4.00; in [5], less than 4.00; in [6], 7.02. The pIC50 is less than 4.00 in the data set on A498, 6.34 in the data set on HCT-116 and less than 4.00 in the data set on HUVEC [7]. The Selectivity Index in the data set on CHO-K1 and with HUVEC [2] was more than 670 each time.
The compound `CO[C@@H]1O[C@H](CO)[C@@H](O)[C@H](O)[C@H]1OCCCC(=O)O[C@@H](C(=O)O[C@H]1C[C@@]2(O)[C@@H](OC(=O)c3ccccc3)[C@@H]3[C@]4(OC(C)=O)CO[C@@H]4C[C@H](O)[C@@]3(C)C(=O)[C@H](OC(C)=O)C(=C1C)C2(C)C)[C@@H](NC(=O)c1ccccc1)c1ccccc1` returned a solubility in data set [1] of 80 µg/mL (≈ 71.7 µM). The negative-log IC50 (pIC50) was 6.43 in the data set on NCI-H838; less than 4.00 in the data set with MKN-45; 7.11 in data set [3]; less than 4.00 in data set [4]; less than 4.00 in data set [5]; 6.76 in data set [6]. Besides, the pIC50 is less than 4.00 in the data set with A498, 6.32 in the data set with HCT-116 and less than 4.00 with HUVEC [7]. Further, the Selectivity Index in the data set with CHO-K1 and in the data set with HUVEC [2] was more than 780 each time.
As to `CO[C@@H]1O[C@H](C(=O)O)[C@@H](O)[C@H](O)[C@H]1OCCCC(=O)O[C@@H](C(=O)O[C@H]1C[C@@]2(O)[C@@H](OC(=O)c3ccccc3)[C@@H]3[C@]4(OC(C)=O)CO[C@@H]4C[C@H](O)[C@@]3(C)C(=O)[C@H](OC(C)=O)C(=C1C)C2(C)C)[C@@H](NC(=O)c1ccccc1)c1ccccc1`, the solubility in data set [1] worked out at 137 µg/mL (≈ 121 µM). Also, the pIC50 is 6.74 with NCI-H838; less than 4.00 in the data set with MKN-45; 7.17 in data set [3]; less than 4.00 in data set [4]; 4.62 in data set [5]; 6.70 in data set [6]. For the same compound, the negative logarithm of the IC50 (pIC50) is less than 4.00 in the data set with A498, 6.33 with HCT-116 and 4.36 in the data set on HUVEC [7]. In addition, the values for the Selectivity Index with CHO-K1 and in the data set on HUVEC [2] were 2790 and 1520, respectively.
Turning to `CC(=O)O[C@H]1C(=O)[C@@]2(C)[C@H]([C@H](OC(=O)c3ccccc3)[C@]3(O)C[C@H](OC(=O)[C@H](O)[C@@H](NC(=O)c4ccccc4)c4ccccc4)C(C)=C1C3(C)C)[C@]1(OC(C)=O)CO[C@@H]1C[C@@H]2O` [PACLITAXEL], the solubility in [1] is less than 0.4 µg/mL. Further, the negative-log IC50 (pIC50) in the data set on NCI-H838 is 7.59; in the data set with MKN-45, 4.05; in data set [4], 5.14; in data set [5], 4.80; in data set [6], 8.10; in the data set with A498, 5.06. Also, the values for the pIC50 in the data set on HCT-116 and in the data set with HUVEC [7] were 7.21 and 5.29, respectively.
In turn, `CO[C@@H]1O[C@H](CO)[C@@H](O)[C@H](O)[C@H]1OC(=O)CCC(=O)O[C@@H](C(=O)O[C@H]1C[C@@]2(O)[C@@H](OC(=O)c3ccccc3)[C@@H]3[C@]4(OC(C)=O)CO[C@@H]4C[C@H](O)[C@@]3(C)C(=O)[C@H](OC(C)=O)C(=C1C)C2(C)C)[C@@H](NC(=O)c1ccccc1)c1ccccc1` showed a solubility in data set [1] of 53 µg/mL (≈ 46.9 µM). In addition, the result with NPC-TW01 [8] and in the data set with NPC-TW01 [9] was Active. Also, the negative logarithm of the IC50 (pIC50) was 7.09 in the data set on NCI-H838; less than 4.00 with MKN-45; 7.60 in data set [3]; 4.00 in [4]; less than 4.00 in data set [5]; 7.09 in [6]. The pIC50 in the data set with A498 was less than 4.00; with HCT-116, 7.00; in the data set with HUVEC [7], less than 4.00. Moreover, the Selectivity Index in the data set with CHO-K1 and with HUVEC [2] was more than 250 in each case.
